Measured values collected from several papers.
Each line is one published result; the experiments were not run side by side.
Cell line: MCF7
Read-out: cell growth or viability

Cc1n[nH]c2ccc3nc(-c4ccc(C(=O)NCCN(C)C)cc4F)c4c(c3c12)CCCC4
GI50 (72 h): 0.99 µM

O=C(Nc1cccc(-c2cn(Cc3ccc(Br)cc3)nn2)c1)Nc1ccccc1Br
viability (CCK-8; 50 µM, 48 h): 89.7%

NCCC(=O)Nc1cccc(/N=c2\cc(-c3ccc4c(c3)OCO4)oc3ccccc23)c1
inhibition (CCK-8; 1 µM): 15.7%

O=C(NCc1cn(Cc2ccc(Br)cc2)nn1)Nc1ccccc1Br
viability (CCK-8; 50 µM, 48 h): 84.7%

C[C@H](Nc1ccc2c(c1)OCCn1cc(N3C(=O)OC[C@H]3C(F)F)nc1-2)C(N)=O
EC50 (ATP luminescence; 5 days): 0.129 µM

O=C(NCc1cn(Cc2cccc(Cl)c2)nn1)Nc1ccc(Cl)cc1
viability (CCK-8; 50 µM, 72 h): 87.2%

CN(C)CCNC(=O)c1ccc(-c2nc3ccc4[nH]ncc4c3c3c2CCCC3)c(F)c1
GI50 (72 h): 3.32 µM

CCOc1ccc(-c2cc(C(=O)O)c(-c3ccc(Cl)cc3)o2)cc1
EC50 (MTT; 48 h): 170 µM

COc1ccc(NC(=O)Nc2cccc(-c3cn(Cc4cccc(Cl)c4)nn3)c2)cc1
viability (CCK-8; 50 µM, 72 h): 101%

O=C(Nc1cccc(-c2cn(Cc3ccc(Cl)cc3)nn2)c1)Nc1ccccc1Br
viability (CCK-8; 50 µM, 72 h): 69.6%

NCC(=O)Nc1ccccc1/N=c1\cc(-c2ccc3c(c2)OCO3)oc2c(N)cccc12
inhibition (CCK-8; 1 µM): 7.42%

COc1ccc(NC(=O)NCc2cn(Cc3ccccc3C)nn2)cc1
viability (CCK-8; 50 µM, 72 h): 98.7%

O=C(NCc1cn(Cc2ccc(Br)cc2)nn1)Nc1ccc(Cl)cc1
viability (CCK-8; 50 µM, 48 h): 89.8%

COc1ccc(NC(=O)NCc2cn(Cc3ccc(Br)cc3)nn2)cc1
viability (CCK-8; 50 µM, 72 h): 89.2%

O=C(NCc1cn(Cc2ccc(Cl)cc2)nn1)Nc1ccccc1Br
viability (CCK-8; 50 µM, 48 h): 84.4%

COc1ccc(NC(=O)Nc2cccc(-c3cn(Cc4ccc(C)cc4)nn3)c2)cc1
viability (CCK-8; 50 µM, 72 h): 104%

O=C(Nc1ccc(Cl)cc1)Nc1ccc(-c2cn(Cc3cccc(Cl)c3)nn2)cc1
viability (CCK-8; 50 µM, 48 h): 91.8%

CCc1nc(C(N)=O)c(Nc2ccc(N3CCC(N4CCN(C)CC4)CC3)c(OC)c2)nc1NC1CCOCC1
GI50 (72 h): 0.406 µM

COc1ccc(C=NNC(=O)c2nc3ccccc3s2)cc1OS(C)(=O)=O
cell death (MTT; 100 µM, 48 h): 32.3%

CC(C)(C)c1cc(NC(=O)Nc2ccc(-c3cn4c(n3)sc3cc(OCCN5CCOCC5)ccc34)cc2)no1
GI50 (72 h): > 10 µM

O=C(NN=Cc1ccc(O)cc1)c1nc2ccccc2s1
cell death (MTT; 100 µM, 48 h): 38.1%

COc1ccc(NC(=O)NCc2cn(Cc3ccc(Cl)cc3)nn2)cc1
viability (CCK-8; 50 µM, 48 h): 90.6%

CC(C)C[C@@H](NC(=O)[C@H](C)NC(=O)CNC(=O)[C@@H](NC=O)C(C)C)C(=O)N[C@@H](C)C(=O)N[C@@H](C(=O)N[C@H](C(=O)N[C@@H](C(=O)N[C@@H](Cc1c[nH]c2ccccc12)C(=O)N[C@H](CC(C)C)C(=O)N[C@@H](Cc1c[nH]c2ccccc12)C(=O)N[C@H](CC(C)C)C(=O)N[C@@H](Cc1c[nH]c2ccccc12)C(=O)N[C@@H](C(=O)N[C@@H](Cc1c[nH]c2ccccc12)C(=O)NCCO)C(C)C)[C@H](C)O)C(C)C)C(C)C
GI50 (SRB; 48 h): 0.397 µM

O=C(Nc1ccc(-c2cn(Cc3ccc(Cl)cc3)nn2)cc1)Nc1ccccc1Br
viability (CCK-8; 50 µM, 72 h): 104%

COc1ccc(NC(=O)Nc2ccc(-c3cn(Cc4ccc(Br)cc4)nn3)cc2)cc1
viability (CCK-8; 50 µM, 72 h): 105%

NCCC(=O)Nc1ccc(/N=c2\cc(-c3ccc4c(c3)OCO4)oc3ccccc23)cc1
inhibition (CCK-8; 1 µM): 6.42%

COc1ccc(NC(=O)Nc2ccc(-c3cn(Cc4ccc(Cl)cc4)nn3)cc2)cc1
viability (CCK-8; 50 µM, 48 h): 95.1%

COc1ccc2/c(=N/c3ccccc3NC(=O)N3CCOCC3)cc(-c3ccc4c(c3)OCCO4)oc2c1
inhibition (CCK-8; 1 µM): 7.65%

COc1cccc2c1C(=O)c1c(O)c3c(c(O)c1C2=O)C[C@@](O)(C(=O)CO)C[C@@H]3O[C@H]1C[C@H](N)[C@H](O)[C@H](C)O1
IC50 (MTT; 48 h): 8.87 µM

COCCC(=O)Nc1ccccc1/N=c1\cc(-c2ccc3nc(N)oc3c2)oc2ccccc12
inhibition (CCK-8; 1 µM): 7.99%

Cc1n[nH]c2ccc3nc(-c4ccc(C(=O)NCCN(C)C)cc4F)c4c(c3c12)CCCCC4
GI50 (72 h): 5.72 µM

NCCC(=O)Nc1ccccc1/N=c1\cc(-c2ccc3oc(N)nc3c2)oc2ccccc12
inhibition (CCK-8; 1 µM): 6%

COc1ccc(NC(=O)Nc2cccc(-c3cn(Cc4ccccc4C)nn3)c2)cc1
viability (CCK-8; 50 µM, 48 h): 94.8%

NCCCCC(=O)Nc1ccccc1/N=c1\cc(-c2ccc3c(c2)OCO3)oc2ccccc12
inhibition (CCK-8; 1 µM): -4.92%

COc1cc(C=NNC(=O)c2nc3ccccc3s2)ccc1OS(C)(=O)=O
cell death (MTT; 100 µM, 48 h): 49.1%

NCC(=O)Nc1ccccc1/N=c1\cc(-c2ccc3c(c2)OCO3)oc2ccccc12
inhibition (CCK-8; 1 µM): 10.9%

CCCS(=O)(=O)Oc1cc(C=NNC(=O)c2nc3ccccc3s2)ccc1OC
cell death (MTT; 100 µM, 48 h): 26.3%
